Measurements as given in ChEMBL document CHEMBL4765320, “Identification and optimization of piperine analogues as neuroprotective agents for the treatment of Parkinson's disease via the activation of Nrf2/keap1 pathway” (Eur J Med Chem, 2020).
Calls of active or inactive are those of the source. The calls are words filed in the database; no cut-off is given here.

How the values were obtained:
PC-12 [1] = test: Neuroprotective activity against H2O2-induced cytotoxicity in rat PC-12 cells assessed as cell viability at 12.5 uM pretreated for 24 hrs followed by H2O2 challenge and measured after 24 hrs by MTT assay (reference value: 52.81 +/- 6%); type: functional; conditions: time 48 hrs, read-out: Activity
PC-12 [2] = test: Neuroprotective activity against H2O2-induced cytotoxicity in rat PC-12 cells assessed as cell viability at 100 uM pretreated for 24 hrs followed by H2O2 challenge and measured after 24 hrs by MTT assay (reference value: 52.81 +/- 6%); type: functional, cell-based; conditions: time 48.0 hrs
Mus musculus [3] = test: Neuroprotective activity in lesioned C57BL/6 mouse model of Parkinson's disease assessed as increase in time spent on rotarod at 50 mg/kg, po administered for 2 week before MPTP stimulation by rotarod test; type: functional; conditions: time 2 weeks
Method in brief: (§1)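 Male 10-week-old C57BL/6 mice (20–23 g), n = 6/group. Prophylactic: oral compound (50 or 100 mg/kg in saline) 2 weeks, then MPTP-HCl 25 mg/kg i.p. in week 3. Therapeutic: MPTP-HCl 25 mg/kg i.p. 1 week, then oral 100 mg/kg 2 weeks. Saline vehicle. Pole/rotarod training last 3 days; TH immunohistochemistry on SNpc and striatum.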

PC-12 [4] = test: Neuroprotective activity against H202-induced cell damage in rat PC-12 cells assessed as decrease in LDH content incubated at 12.5 to 25 uM for 24 hrs by Lactate dehydrogenase assay; type: functional, cell-based; conditions: dose 12.5-25 µM
Method in brief: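 PC12 cells seeded 1 × 10⁴/well for 24 h, pretreated with compound at several concentrations (12.5–100 µM range), then challenged with H2O2; LDH released into medium quantified as membrane-damage marker. Mean ± SD, three independent experiments.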

PC-12 [5] = test: Inhibition of H202-induced apoptosis in rat PC-12 cells assessed as necrotic cells at 12.5 uM after 24 hrs by Annexin-V-FITC/PI-staining based flow cytometric analysis (reference value: 0.33%); type: functional; design: scale not given: the % may be the effect or the level left
Method in brief: (§2)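 PC12 cells seeded 2 × 10⁵/well for 24 h, pretreated 24 h with 12.5, 25, 50 or 100 µM compound, then given fresh medium containing 650 µM H2O2. Harvested cells washed in binding buffer, stained 5 min with Annexin V-FITC/PI, analysed by flow cytometry.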

PC-12 [6] = test: Inhibition of H202-induced apoptosis in rat PC-12 cells assessed as late apoptotic cells at 50 uM after 24 hrs by Annexin-V-FITC/PI-staining based flow cytometric analysis (reference value: 32.5%); type: functional; design: scale not given: the % may be the effect or the level left; method in brief: as §2
PC-12 [7] = test: Inhibition of H2O2-induced mitochondrial membrane potential loss in rat PC-12 cells pretreated for 24 hrs followed by H2O2 challenge and measured after 24 hrs by JC-1 staining based fluorescence microplate reader assay; conditions: dose 12.5-50 µM, time 48.0 hrs
Mus musculus [8] = test: Neuroprotective activity in lesioned C57BL/6 mouse model of Parkinson's disease assessed as assessed as reduction in climbing down time at 50 mg/kg, po administered for 2 week before MPTP stimulation by pole test; type: functional; conditions: C57BL/6, po, 336 h, time 2 weeks; method in brief: as §1
Mus musculus [9] = test: Neuroprotective activity in lesioned C57BL/6 mouse model of Parkinson's disease assessed as assessed as reduction in climbing down time at 100 mg/kg, po administered for 2 week after MPTP stimulation by pole test; type: functional; conditions: C57BL/6, po, 336 h, read-out: INH, time 2 weeks; method in brief: as §1
PC-12 [10] = test: Cytoprotection activity against H2O2-induced rat PC12-shNT cell assessed as cell viability at 12.5 to 100 uM pretreated for 24 hrs followed by H2O2 challenge and measured after 24 hrs by MTT assay; type: functional, cell-based; conditions: dose 12.5-100 µM, time 48.0 hrs
Method in brief: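 PC12 lines made by lentiviral shRNA against rat Nrf2 (shNrf2-2) or scrambled control (shNT), selected with 0.5 mg/mL G418, knockdown confirmed by Western blot. Pretreated 24 h with 12.5, 25.0, 50.0 or 100 µM compound, then H2O2 for 24 h; viability by MTT; mean ± SD, three independent experiments.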

PC-12 [11] = test: Inhibition of H202-induced apoptosis in rat PC-12 cells assessed as early apoptotic cells at 100 uM after 24 hrs by Annexin-V-FITC/PI-staining based flow cytometric analysis (reference value: 15.16%); type: functional; design: scale not given: the % may be the effect or the level left; method in brief: as §2
PC-12 [12] = test: Inhibition of H202-induced apoptosis in rat PC-12 cells assessed as necrotic cells at 100 uM after 24 hrs by Annexin-V-FITC/PI-staining based flow cytometric analysis (reference value: 0.33%); type: functional; design: scale not given: the % may be the effect or the level left; method in brief: as §2
Mus musculus [13] = test: Neuroprotective activity in lesioned C57BL/6 mouse model of Parkinson's disease assessed as increase in time spent on rotarod at 100 mg/kg, po administered for 2 week after MPTP stimulation by rotarod test; type: functional; conditions: time 2 weeks; method in brief: as §1
Mus musculus [14] = test: Neuroprotective activity against lesioned C57BL/6 mouse model of Parkinson's disease assessed as upregulation of Nrf2 in SNpc and striatum area at 100 mg/kg , po administered for 2 week before MPTP stimulation by Immuno histochemistry assays; type: functional, organism-based; conditions: Brain, time 2.0 weeks
Method in brief: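 Prophylactic regimen in male C57BL/6 mice (n = 6): oral compound 100 mg/kg in saline 2 weeks, then MPTP-HCl 25 mg/kg i.p. in week 3. Nrf2 immunohistochemistry in striatum and SNpc, quantified as Nrf2-immunopositive density relative to total area; mean ± SD.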

PC-12 [15] = test: Inhibition of H202-induced apoptosis in rat PC-12 cells assessed as early apoptotic cells at 25 uM after 24 hrs by Annexin-V-FITC/PI-staining based flow cytometric analysis (reference value: 15.16%); type: functional; design: scale not given: the % may be the effect or the level left; method in brief: as §2
PC-12 [16] = test: Upregulation of NQO1 expression in rat PC-12 cell incubated for 24 hrs by Western blot analysis; type: functional
Method in brief: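 PC12 cells treated with compound for 24 h; lysates resolved by SDS-PAGE, transferred to PVDF and probed for HO-1 and NQO1; band intensities quantified densitometrically. Mean ± SD of three independent experiments.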

Mus musculus [17] = test: Neuroprotective activity in lesioned C57BL/6 mouse model of Parkinson's disease assessed as increase in time spent on rotarod at 100 mg/kg, po administered for 2 week before MPTP stimulation by rotarod test; type: functional; conditions: time 2 weeks; method in brief: as §1

Question: Which results are given for `COc1ccccc1/C=C/C=C/C(=O)N1CCCCC1`?
Answer: viability at 12.5 µM (PC-12 [1]): 88.8%; Activity (PC-12 [2]): Active; Time (Mus musculus [3]): 253.7 s; Activity (PC-12 [4]): Active; Activity (PC-12 [5]): 0.3%; Activity (PC-12 [6]): 12.95%; inhibition (PC-12 [7]): Dose-dependent effect; inhibition in vivo at 50 mg/kg (Mus musculus [8]): 38.1%; inhibition in vivo at 100 mg/kg (Mus musculus [9]): 20.6%; Activity (PC-12 [10]): Active; Activity (PC-12 [11]): 12.11%; Activity (PC-12 [12]): 0.57%; Time (Mus musculus [13]): 189.5 s; Activity (Mus musculus [14]): Active; Activity (PC-12 [15]): 12.72%; Activity (PC-12 [16]): Active; Time (Mus musculus [17]): 226.2 s
